The values below come from ChEMBL document CHEMBL4004817, “Constituents of the Rhizomes of Boesenbergia pandurata and Their Antiausterity Activities against the PANC-1 Human Pancreatic Cancer Line” (J Nat Prod, 2017).

Series [1] deals with PANC-1. The series can be described thus: Antiausteritic activity against human PANC1 cells in nutrient-deprived medium measured after 24 hrs by WST8 assay. The class given is functional. The essentials: (§1)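 Human pancreatic cancer cells were seeded at 1.5 × 10^4/well in DMEM for 24 h at 37 °C under 5% CO2. After two PBS washes, cells received serially diluted samples in DMEM (nutrient-rich) or NDM (pH 7.4), with a control and blank on each plate. After 24 h, cells were washed and given DMEM with 10% WST-8 for 3 h, then A450 was read. Viability (mean of three wells) = (sample − blank)/(control − blank) × 100. For NDM, PC50 is the concentration killing 50% of cells preferentially. Arctigenin was the positive control.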

Series [2] has as its system PANC-1. The series can be described thus: Cytotoxicity against human PANC1 cells in DMEM measured after 24 hrs by WST8 assay. In kind it is cell-based. The note with it: panc-1, 24 h. The essentials:
as §1

The subject of series [3] is PANC-1. The series can be described thus: Antiausteritic activity against human PANC1 cells in nutrient-deprived medium assessed as changes in cell morphology by measuring increase in round appearance at 1.5 uM after 24 hrs by ethidium bromide/acridine orange staining based fluorescence imaging method. In kind it is functional. The essentials: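 PANC-1 cells were seeded at 6 × 10^4/well in DMEM and held 24 h at 37 °C under 5% CO2. They were washed twice with PBS, then switched to NDM alone (control) or with compound at 1.5 μM for 24 h. EB/AO reagent was added for 5 min, and cells were imaged under fluorescence and phase contrast (20×). Green AO marks live cells; red EB marks dead cells.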

Active and inactive are the calls of the source. The calls are words filed in the database; no cut-off is given here.

`COc1cc(O)c(C(=O)[C@@H]2CC=C(C)[C@@H](/C=C/C(C)(C)O)[C@H]2c2ccccc2)c(O)c1` gave a PC50 in series [1] of 3.3 µM. In addition, the Activity entry in series [2] is listed as “Non-Toxic”.
In series [1], `COc1cc(C[C@H]2C(=O)OC[C@@H]2Cc2ccc(OC)c(OC)c2)ccc1O` [ARCTIGENIN] had a PC50 of 0.83 µM.
The compound `CC(C)=CC[C@H]1C(C)=CC[C@@H](c2ccccc2)[C@@H]1C(=O)c1c(O)cc(O)cc1O` gave a PC50 in series [1] of 5.8 µM. Moreover, the Activity entry in series [2] is on record as “Non-Toxic”.
In the same order, the values of `CC(C)=CC[C@@H]1C(C)=CC[C@@H](c2ccccc2)[C@@H]1C(=O)c1c(O)cc(O)cc1O` [4-HYDROXYPANDURATIN A] are 3.1 µM and “Non-Toxic”.
In the same order, the values of `COc1cc(O)c(C(=O)[C@@H]2CC=C(C)[C@@H](CC=C(C)C)[C@H]2c2ccccc2)c(O)c1` [(-)-NICOLAIOIDESIN B] are 2.1 µM and “Non-Toxic”.
`COc1cc(O)c(C(=O)[C@@H]2[C@H](CC=C(C)C)C(C)=CC[C@H]2c2ccccc2)c(O)c1` [PANDURATIN A]: the PC50 in series [1] came to 7.8 µM. The Activity result in series [2] is recorded as “Non-Toxic”.
In the same order, the values of `COc1cc(O)c(C(=O)[C@@H]2CC=C(C)[C@H](CC=C(C)C)[C@H]2c2ccccc2)c(O)c1` are 7.8 µM and “Non-Toxic”.
`C=C(C)C(O)C[C@@H]1C(C)=CC[C@@H](c2ccccc2)[C@@H]1C(=O)c1c(O)cc(OC)cc1O` (some centres not stated): the PC50 in series [1] amounted to 18.1 µM. Further, the Activity entry in series [2] was “Non-Toxic”.
In the same order, the values of `COc1cc(O)cc(O)c1C(=O)[C@@H]1CC=C(C)[C@H](CC=C(C)C)[C@H]1c1ccccc1` are 7.4 µM and “Non-Toxic”.
In the same order, the values of `COc1cc(O)c(C(=O)[C@@H]2[C@H](C/C=C(\C)CO)C(C)=CC[C@H]2c2ccccc2)c(O)c1` are 6.3 µM and “Non-Toxic”.
As to `COc1cc(O)cc(O)c1C(=O)[C@@H]1[C@H](CC=C(C)C)C(C)=CC[C@H]1c1ccccc1`, the PC50 in series [1] turned out to be 2.8 µM. For the same compound, the Activity result in series [2] is reported as “Non-Toxic”.
In the same order, the values of `COc1cc(O)cc(O)c1C(=O)[C@@H]1[C@H](/C=C/C(C)(C)OC)C(C)=CC[C@H]1c1ccccc1` are 10.5 µM and “Non-Toxic”.
In the case of `COc1cc(O)c(C(=O)[C@@H]2CC=C(CCC=C(C)C)C[C@H]2c2ccccc2)c(O)c1`, the PC50 in series [1] came to 0.84 µM. Also, the Activity entry in series [2] was “Non-Toxic”. In series [3], the result was Active.
Compound `COc1cc(O)c(C(=O)[C@@H]2[C@H](/C=C/C(C)(C)O)C(C)=CC[C@H]2c2ccccc2)c(O)c1` displayed a PC50 in series [1] of 6.6 µM. In addition, in series [2], the Activity entry is “Non-Toxic”.
In the same order, the values of `COc1cc(O)c(C(=O)[C@@H]2[C@@H](CC=C(C)C)C(C)=CC[C@H]2c2ccccc2)c(O)c1` are 7.2 µM and “Non-Toxic”.
In the same order, the values of `COc1cc(O)cc(O)c1C(=O)[C@@H]1CC=C(C)[C@@H](CC=C(C)C)[C@H]1c1ccccc1` are 1 µM and “Non-Toxic”.
